Experimental data as given in PMC10499415 (Clinical and Translational Science, 2023).
Read-outs that look alike come from different tables or passages of the source.

Experiments:
[1] = Phase I hepatic impairment study: safety and tolerability; format: in vivo, human
In short: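 Adults with chronic, stable hepatic impairment graded by Child-Pugh score (mild 5–6, moderate 7–9, severe 10–15), plus healthy controls matched on age, BMI and sex. All received a single oral 20 mg dose of test compound with ~240 mL water after an overnight fast of ≥10 h. Inpatient from day −1 to day 4, with repeated clinical and laboratory safety evaluations through day 4. AEs were queried by contact ~14 days post-dose.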

[2] = for AUC0–24 GMR (90% CI) / AUC0–inf GMR (90% CI) / C max GMR (90% CI): GMR = 100 × (test/reference); for increase in AUC0–inf compared with matched controls / increase in C max compared with matched controls: single oral 20 mg
[3] = parameters: AUC0–t / AUC0–inf: unit not given beside the values; conditions: cited from earlier work
[4] = parameters: unit not given beside the values; conditions: subjects who received futibatinib alone; cited from earlier work
[5] = tested on: cytochrome P450 (CYP450); conditions: in vitro; cited from earlier work
[6] = cited from earlier work
[7] = clinical; conditions: human, in vivo, po, 20 mg, T max
[8] = cited from earlier work; remark: listed apart in the source
[9] = healthy male adults; cited from earlier work
[10] = hepatic impairment groups vs overall healthy control group, range over groups
[11] = mild HI vs matched healthy control
[12] = mild HI vs overall healthy control cohort
[13] = moderate HI vs matched healthy control
[14] = moderate HI vs overall healthy control cohort
[15] = severe HI vs matched healthy control
[16] = severe HI vs overall healthy control cohort
[17] = healthy subjects, fasted conditions

**Q.** With C=CC(=O)N1CC[C@H](n2nc(C#Cc3cc(OC)cc(OC)c3)c3c(N)ncnc32)C1 [futibatinib, Futibatinib] as the compound, how does the laboratory results ([1]; all cohorts) read?
**A.** No unexpected findings or remarkable trends

**Q.** What about the “study discontinuations due to TEAEs” value ([1]; all cohorts) of the same compound?
**A.** no study discontinuations

**Q.** What about the “total TEAEs reported (all grade 1)” value ([1]; all cohorts, 38 participants) of the same compound?
**A.** four

**Q.** And the “participants reporting TEAEs” value ([1]; moderate hepatic impairment cohort)?
**A.** No participants

**Q.** And the “participants reporting TEAEs” value ([1]; severe hepatic impairment cohort)?
**A.** No participants

**Q.** And the tolerability ([1]; single oral 20 mg, all groups)?
**A.** well‐tolerated

**Q.** And the “geometric mean C max greater than in corresponding matched healthy control group” value ([2]; across the hepatic impairment groups)?
**A.** 10%–43%

**Q.** And the “geometric mean AUC greater than in corresponding matched healthy control group” value ([2]; across the hepatic impairment groups, AUC0–24, AUC0–t, AUC0–inf)?
**A.** 17%–21%

**Q.** What about the “mean percentage of AUC0–inf extrapolated” value ([2]; all groups) of the same compound?
**A.** < 2%

**Q.** And the “GMRs for AUC” value [2, 10]?
**A.** 85.9% to 122.5%

**Q.** What about the “GMRs for C max” value [2, 10] of the same compound?
**A.** 113.5% to 117.9%

**Q.** What about the “AUC0–24 GMR (90% CI)” value [2, 11] of the same compound?
**A.** 121.19 (74.27–197.74) %

**Q.** And the “AUC0–inf GMR (90% CI)” value [2, 11]?
**A.** 120.79 (73.89–197.47) %

**Q.** What about the “C max GMR (90% CI)” value [2, 11] of the same compound?
**A.** 142.53 (103.42–196.44) %

**Q.** What about the “AUC0–24 GMR (90% CI)” value [2, 12] of the same compound?
**A.** 85.92 (54.94–134.38) %

**Q.** What about the “AUC0–inf GMR (90% CI)” value [2, 12] of the same compound?
**A.** 85.66 (54.70–134.15) %

**Q.** And the “C max GMR (90% CI)” value [2, 12]?
**A.** 113.52 (82.50–156.21) %

**Q.** What about the “increase in futibatinib exposure versus healthy matched controls” value ([2]; mild hepatic impairment) of the same compound?
**A.** 21%–43%

**Q.** And the “increase in AUC0–inf compared with matched controls” value (from here on “increase in AUC0–inf”) ([2]; mild hepatic impairment)?
**A.** 21%

**Q.** What about the “increase in C max compared with matched controls” value (shortened to “increase in C max”) ([2]; mild hepatic impairment) of the same compound?
**A.** 43%

**Q.** And the “AUC0–24 GMR (90% CI)” value [2, 13]?
**A.** 119.62 (54.08–264.61) %

**Q.** What about the “AUC0–inf GMR (90% CI)” value [2, 13] of the same compound?
**A.** 119.61 (53.90–265.45) %

**Q.** And the “C max GMR (90% CI)” value [2, 13]?
**A.** 114.85 (75.38–175.00) %

**Q.** What about the “AUC0–24 GMR (90% CI)” value [2, 14] of the same compound?
**A.** 122.20 (64.51–231.48) %

**Q.** What about the “AUC0–inf GMR (90% CI)” value [2, 14] of the same compound?
**A.** 122.49 (64.50–232.63) %

**Q.** And the “C max GMR (90% CI)” value [2, 14]?
**A.** 117.90 (82.04–169.44) %

**Q.** What about the “increase in futibatinib exposure versus healthy matched controls” value ([2]; moderate hepatic impairment) of the same compound?
**A.** 15%–20%

**Q.** And the “increase in AUC0–inf” value ([2]; moderate hepatic impairment)?
**A.** 20%

**Q.** What about the “increase in C max” value ([2]; moderate hepatic impairment) of the same compound?
**A.** 15%

**Q.** What about the “AUC0–24 GMR (90% CI)” value [2, 15] of the same compound?
**A.** 116.91 (57.52–237.60) %

**Q.** What about the “AUC0–inf GMR (90% CI)” value [2, 15] of the same compound?
**A.** 118.23 (57.79–241.87) %

**Q.** And the “C max GMR (90% CI)” value [2, 15]?
**A.** 109.64 (66.62–180.44) %

**Q.** And the “AUC0–24 GMR (90% CI)” value [2, 16]?
**A.** 117.62 (67.44–205.13) %

**Q.** And the “AUC0–inf GMR (90% CI)” value [2, 16]?
**A.** 118.57 (67.46–208.38) %

**Q.** And the “C max GMR (90% CI)” value [2, 16]?
**A.** 117.78 (87.42–158.68) %

**Q.** And the “increase in AUC0–inf” value ([2]; severe hepatic impairment)?
**A.** 18%

**Q.** And the “increase in C max” value ([2]; severe hepatic impairment)?
**A.** 10%

**Q.** And the “increase in futibatinib exposure versus healthy matched controls” value ([2]; severe mild hepatic impairment (so in the source))?
**A.** 10%–18%

**Q.** And the “median T max” value ([3]; fed conditions)?
**A.** 4.0 h

**Q.** And the “bioavailability lower under fed versus fasted conditions” value ([3]; fed versus fasted)?
**A.** 11.2%

**Q.** What about the “AUC0–inf” value [3, 17] of the same compound?
**A.** 625.7

**Q.** What about the “AUC0–t” value [3, 17] of the same compound?
**A.** 617.8

**Q.** What about the “AUC0–inf” value [4] of the same compound?
**A.** 941

**Q.** And the “AUC0–t” value [4]?
**A.** 934.0

**Q.** And the “contribution of CYP450–related metabolism to the overall metabolism” value [5]?
**A.** ~ 50%

**Q.** What about the “impact of futibatinib on the PKs of CYP3A substrates” value [6] of the same compound?
**A.** no impact

**Q.** And the futibatinib exposure increase ([6]; co‐administered with itraconazole)?
**A.** 40%–50%

**Q.** And the futibatinib exposure decrease ([6]; co‐administered with rifampin)?
**A.** 50%–60%

**Q.** And the Tmax [7]?
**A.** 1.75 h

**Q.** What about the accumulation ([8]; after repeat once daily doses) of the same compound?
**A.** no accumulation

**Q.** What about the “mean half‐life” value ([8]; patients with cancer and healthy subjects) of the same compound?
**A.** ~ 3 h

**Q.** And the “dose proportionality of exposure” value ([8]; up to 80 mg)?
**A.** Dose‐proportional exposure increases

**Q.** What about the “total amount of unchanged futibatinib in urine and feces” value [9] of the same compound?
**A.** negligible
